From PubChem BioAssay
DAT uptake mod = changed human dopamine transporter uptake under cocaine IC80; AID 449768; Q01959; 110,000 compounds, 1.3% hits; B-score at 10 µM; LLC-PK1 hDAT cells, [14C]-dopamine uptake with cocaine IC80; actives deviate in either direction;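 active = Z score or B-score, a plate-position-corrected score, falls beyond the plate's 99.7% confidence bounds, in either direction; inactive = both scores lie inside the 99.7% bounds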;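 also: scored against the spread of the other compound wells on the same plate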
EphB4 ephrin blk = EphB4-ephrin-B2 interaction antagonism. P54760. EphB4 LBD / TNYL-RAW-Alexa532 peptide, fluorescence polarization. inhibition, % at 7 µM. 97,000 compounds, 0.15% hits. AID 720;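 active = inhibition above the screen-wide mean inhibition plus 3 SD, cut at about 15% in these data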;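 also: 0% = DMSO wells and 100% = excess unlabeled TNYL-RAW peptide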
Rev-RRE block = inhibitors of HIV-1 Rev-RRE RNA interaction | Rev peptide-RRE RNA binding, FRET | 97,000 compounds, 0.79% hits | inhibition, % at 8 µM | P05866;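 active = inhibition above the screen-wide mean plus 3 SD, cut at about 35% in these data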;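 also: 0% = median DMSO wells and 100% = median Neomycin B control wells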
Target sequence (P05866 whole entry, looked up): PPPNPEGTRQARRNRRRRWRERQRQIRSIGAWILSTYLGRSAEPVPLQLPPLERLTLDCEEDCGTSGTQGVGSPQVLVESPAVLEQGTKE
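Test system: Cy5-tagged RRE RNA duplex with fluorescein-tagged Rev peptide | Read-out: % inhibition of FRET ratio versus controls | Probe or stimulus: Labelled Rev peptide | Incubation: 5 min RNA-compound premix plus 15 min binding step, 25 °C | Technique: FRET fluorescence readout | Benchmarks: DMSO low control, neomycin B high control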
Cav32 inh = human Cav3.2 channel inhibition, primary screen. Cav3.2-expressing cells, Fluo-4 calcium fluorescence FDSS; hits give low values. B-score at 10 µM. 100,000 compounds, 4% hits;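 active = single-dose well whose peak fluorescence ratio is a statistical outlier from its plate by either plate-standardised score or position-corrected B-score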
Numbers without * were called inactive; . = not tested or not shown; [ ] = dose if it differs, or a comment. An excerpt weighted towards active compounds, which were near 5.4% of everything screened.

SMILES	DAT uptake mod	EphB4 ephrin blk	Rev-RRE block	Cav32 inh
NC(=O)CC(NC(=O)Cc1cccc2ccccc12)c1ccc(N2CCc3ccccc3C2)c([N+](=O)[O-])c1 (stereo unspecified)	-0.018	.	.	-0.72
CCOC(=O)N1CCN(C(=O)c2ccc3nc(N4CCC(C)CC4)sc3c2)CC1	1.4	1	-1	-0.79
COc1ccc(CCNC(=O)Cn2nnc(-c3ccccc3F)n2)cc1OC	-0.83	2	7	1.1
COc1cccc(-n2nnnc2SCC(=O)N2CCCc3ccccc32)c1	1.7	-3	8	-2
C/C(=N\NC(=O)c1cccc(Br)c1)c1ccc(Br)cc1	-0.012	-7	-3	0.1
COc1ccccc1N(CC(=O)NCc1ccccc1)C(=O)CCC(=O)Nc1cc(C)ccn1	2.5*	1	3	-0.19
Cc1ccc(N2CC(C(=O)Nc3cc(C)ccc3F)CC2=O)cc1 (stereo unspecified)	-0.65	.	.	-0.95
C=CCOC(=O)C1=C[C@@H](c2cn(C(C)=O)c3ccccc23)C[C@@H](OCc2ccc(CO)cc2)O1	1.5	.	.	-0.61
CCCCCCCCSc1nnc(-c2ccc(OC)cc2)o1	-0.025	6	11	1
O=S(=O)(Nc1cc(Cl)ccc1N1CCCCC1)c1cccs1	-1.2	-9	3	-5.7*
CCc1cccc2c(C=C(C#N)C#N)cn(CC(=O)N3CCCCCC3)c12	0.59	-1	-1	0.0037
CC1CCCN(C(=O)CSCC(=O)N=c2sc3ccccc3n2C)C1 (stereo unspecified)	2.7*	4	8	1.1
Cc1ccc(N2C(=O)C(c3c(C)[nH]n(-c4ccccc4)c3=O)(C(F)(F)F)C3=C2CC(C)(C)CC3=O)cc1 (stereo unspecified)	-5.1*	9	4	1.1
CCc1cc(/C(Cc2ccc3ccccc3n2)=N\O)c(O)cc1O	1	-3	11	-3.9*
CN=c1scc(C)n1/N=C/c1ccc2c(c1)OCO2	-0.77	5	3	-4*
O=C(O[C@H]1[C@H](Oc2ccccc2COC(=O)C2(O)C=CCCC2=O)O[C@H](CO)[C@@H](O)[C@@H]1O)c1ccccc1 (stereo partly specified)	-0.028	.	.	-4.5*
CC(C)c1ccc(S(=O)(=O)N2CCN(CC(=O)Nc3ccc4c(c3)OCO4)CC2)cc1	-0.019	.	.	-6.9*
COCc1cc(C)nc(OCC(=O)N/N=C/c2cc(C)n(-c3c(C)cccc3C)c2C)c1C#N	-0.079	6	3	-4.4*
Cc1ccc(C)c(NC(=O)c2ncn[nH]2)c1	-0.66	4	6	-4.2*
Cc1ccccc1N=C(NOCc1ccccc1)c1nonc1N	-0.6	5	17	-6.6*
CCC1/C(=N\O)CC(c2ccco2)NC1c1ccco1 (stereo unspecified)	-0.91	7	1	-0.027
CCc1ccccc1NC(=O)CSc1nnc(Cn2cnc3ccccc32)o1	-1.2	1	2	-0.89
CCOC(=O)Nc1ccc(C)cc1Br	0.066	-2	11	1.4
N#Cc1cnn(-c2nc(SCc3ccccc3)nc3sc4c(c23)CCCC4)c1N	0.51	-7	14	-5*
CCC(C)c1ccc(O)c(NC(=O)c2ncn[nH]2)c1 (stereo unspecified)	-0.41	-3	1	0.52
SMILES	DAT uptake mod	EphB4 ephrin blk	Rev-RRE block	Cav32 inh
CCCCNC(=O)C1CC(=O)N(c2ccc(OC)cc2)C1c1ccc(OC)cc1 (stereo unspecified)	-0.69	-3	-3	0.13
CC(C)N1CC=C2C(C#N)=C(N)C(C#N)(C#N)C(c3ccccc3)C2C1 (stereo unspecified)	-0.76	-2	91*[fluorescence artefact?]	-2
CCOc1ccccc1N=c1oc2cc(O)ccc2cc1C(=O)NCC1CCCO1 (stereo unspecified)	0.6	-2	34	0.47
CCOC(=O)N1CCN(c2ccc(F)cc2[N+](=O)[O-])CC1	1.1	.	.	1.3
Cc1ccc(S(=O)(=O)NC(CC(=O)n2nc(C)cc2C)c2ccccc2)cc1 (stereo unspecified)	-1.4	-3	11	-6.3*
O=C(NCc1ccco1)/C(=C/c1cccnc1)NC(=O)c1ccco1	0.35	4	7	0.3
O=C(NCc1nc2ccccc2[nH]1)C1=C[C@H](C2CC2)C[C@H](OCc2ccc(CO)cc2)O1	-0.021	.	.	0.32
O=S(=O)(Nc1cccc2ccccc12)N1CCCC1	-0.49	3	7	-1.3
Cc1ccc(C2NC(=O)Cc3ccccc32)cc1 (stereo unspecified)	0.16	1	7	-0.97
COc1ccc(CCN2C(=O)C(O)=C(C(=O)c3ccco3)C2c2cccs2)cc1OC (stereo unspecified)	-3.3*	0	-4	-0.69
Cc1cccc(NC(=O)c2sc3nc4c(c(-c5cccs5)c3c2N)CN(C)CC4)c1	0.33	2	71*	0.69
COCCNC(=O)c1c(CSc2ccccc2)noc1C(=O)NCc1ccccc1	0.46	.	.	-0.43
O=C(CN1CCN(c2cccc(C(F)(F)F)c2)CC1)Nc1cccc(C(F)(F)F)c1	-0.84	2	18	-5.5*
CN(C(=O)Nc1ccc(Cl)cc1Cl)[C@H]1c2cc(Br)ccc2OC[C@H]1CO	1.1	-4	3	-2.5
COCCn1nnnc1C(c1cccs1)N1CCN(c2cc(C)ccc2C)CC1 (stereo unspecified)	0.39	-2	2	-4.3*
O=C(Nc1ccc(N2CCCCC2)c(Cl)c1)c1ccc(N2CCOCC2)c([N+](=O)[O-])c1	0.32	2	1	-2.1
COc1ccc(-n2c(=O)c3c4c(sc3n3cnnc23)CC(C)CC4)cc1 (stereo unspecified)	0.64	25*	10	1.1
C#CCOCCOCCOCCNc1nc(N2CCN(C(=O)C([C@@H](C)CC)n3cc(C(N)COC(=O)C(F)(F)F)nn3)CC2)nc(N2CCN(C(=O)[C@H](CCCCN)n3cc(C(N)[C@H](C)CC)nn3)CC2)n1 (stereo partly specified)	-0.69	.	.	0.26
CCCOC(=O)Cc1n[nH]c(=O)[nH]c1=O	-2.2*	-3	5	0.12
COc1ccc2c(c1)c(CC(=O)Nc1ccc(C)cc1)c(C)n2C(=O)c1ccc(Cl)cc1	-0.0071	7	9	-3.9*
Cc1ccc(OC(=O)CCc2c(C)nc3ncnn3c2C)cc1	0.49	-4	0	-1.1
Cc1cccc(/C=N/NC(=O)C(C)Nc2cccc3ccccc23)n1 (stereo unspecified)	2.5*	3	27	0.021
CN(C)c1nccc(N(Cc2ccccc2)Cc2ccccc2)c1C#N	0.022	5	3	-5.7*
Cc1cccc(NC(=S)c2nc3ccccc3s2)c1	.	3	8	.
COc1ccc(OC)c(S(=O)(=O)N(C)CC(=O)Nc2ccccc2OC)c1	0.64	-1	1	1.2
SMILES	DAT uptake mod	EphB4 ephrin blk	Rev-RRE block	Cav32 inh
CCOC(=O)c1c(C)n(C)c2ccc(OCC(O)Cn3c(C)nc4ccccc43)cc12 (stereo unspecified)	2*	2	-2	-1.3
Cc1ccc(C(=O)CSc2nnc(CNc3ccc(C)cc3C)n2Cc2ccco2)cc1	1.4	4	8	-9.7*
CC(=O)Nc1cccc(-c2nnc(-c3ccccc3)o2)c1	-8.4*	7	3	-0.54
Cc1ccc2nc(NC(=O)C(NS(=O)(=O)c3cccc4nsnc34)C(C)C)sc2c1 (stereo unspecified)	0.49	3	13	-1.6
O=S(=O)(NCCc1csc(-c2ccccc2)n1)c1ccc2c(c1)OCCO2	0.7	2	9	-6.2*
CCc1nc(SCC(=O)N2CCC(C)CC2)c2c(=O)n(C)c(=O)n(C)c2n1	1.4	1	1	0.95
O=C(Nc1ccc(Cl)cc1)N1CCN(c2ccc3nnc(-c4ccc(F)cc4)n3n2)CC1	2.8*	.	.	0.71
